# Experimental data taken from ChEMBL document CHEMBL1157743, “Mitotic arrest induced by a novel family of DNA topoisomerase II inhibitors” (J Med Chem, 2010).
# Legend:
# SW1573 = assay: Antiproliferative activity against human SW1573 cells after 48 hrs by SRB assay; format: functional; conditions: SW1573, 48 h
# Method in brief: (§1)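 Human solid tumor lines and three immortalized nontumor lines in culture, exposed to the test agent. Read-out is growth inhibition, reported as GI50 (μM).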
# HBL-100 = assay: Antiproliferative activity against human HBL100 cells after 48 hrs by SRB assay; format: functional; conditions: HBL-100, 48 h; method in brief: as §1
Compound,GI50 (SW1573) [nM],GI50 (HBL-100) [nM]
CCCCCCC(C#CC(=O)OC)O/C=C/C(=O)OC (stereo unspecified),3300,2500
COC(=O)/C=C/OC(C#CC(=O)O)C(C)(C)C (stereo unspecified),> 100000,> 100000
COC(=O)C#CC(CC(C)C)O/C=C/C(=O)OC (stereo unspecified),380,330
Cc1ccc(S(=O)(=O)C#CC(O/C=C/S(=O)(=O)c2ccc(C)cc2)C(C)C)cc1 (stereo unspecified),3200,3800
COC(=O)C#CC(CCc1ccccc1)O/C=C/C(=O)OC (stereo unspecified),2600,2600
CCCC(C#CC(=O)OC)O/C=C/C(=O)OC (stereo unspecified),320,270
CCCCCCCCCCC(C#CC(=O)OC)O/C=C/C(=O)OC (stereo unspecified),2000,2200
CC(C)C(C#CC(=O)OC(C)(C)C)O/C=C/C(=O)OC(C)(C)C (stereo unspecified),4800,3000
COC(=O)C#CC(O/C=C/C(=O)OC)C(C)C (stereo unspecified),750,450
COC(=O)C#CC(O/C=C/C(=O)OC)C1CCCCC1 (stereo unspecified),2100,2500
CCOC(=O)C#CC(C[C@@H](C)CCC=C(C)C)O/C=C/C(=O)OCC (stereo partly specified),2600,2600
COC(=O)C#CC(O/C=C/C(=O)OC)C(C)c1ccccc1 (stereo unspecified),1200,490
COC(=O)C#CC(O/C=C/C(=O)OC)C1CC1 (stereo unspecified),1800,250
